The text below walks through data of ChEMBL document CHEMBL1135955, “Substituted benzocyloheptenes as potent and selective alpha(v) integrin antagonists” (Bioorg Med Chem Lett, 2002).

The subject of one data set is IGROV-1. Put plainly: Cellular adhesion inhibitory concentration with IGROV-1 cell line. The data set is classed as functional, cell-based. The settings on record: Homo sapiens. A digest of the protocol: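 Human ovarian carcinoma IGROV-1 cells were preincubated with compound before adhesion. They were then washed, fixed and stained with crystal violet, and adhesion was quantified by image analysis. IC50 came from sigmoid variable-slope fits of dose–response sets from at least two experiments.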

For the next data set, the species on record is Homo sapiens. As to the kind of experiment: Oral absorption using Caco-2 cell monolayers. The settings on record: in vitro. The data set is classed as ADME.
The target of a further data set is Integrin alpha-V/beta-3 (Homo sapiens, UniProt P05106+P06756). Put plainly: Displacement of vitronectin from Human integrin alphaV-beta3. The class given is protein-complex assay. The method in brief:
(§1)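 Purified-receptor ligand-binding assay on human integrins αvβ3 and αvβ5 (vitronectin displacement) and αIIbβ3 (receptor from platelets). Bound ligand was detected indirectly by colorimetric reading after adding an anti-biotin antibody coupled to alkaline phosphatase. IC50 came from sigmoid variable-slope fits of dose–response data from at least two experiments per compound.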

For another data set, the target named is Integrin alpha-V/beta-5 (Homo sapiens, UniProt P06756+P18084). As to the kind of experiment: Displacement of vitronectin from human integrin alphaV-beta5. The data set is classed as protein-complex assay. A digest of the protocol:
as §1

In data set [1] the target is Integrin alpha-IIb/beta-3 (Homo sapiens, UniProt P05106+P08514). As to the kind of experiment: Displacement of fibrinogen from Human integrin alphaIIb-beta3. The class given is protein-complex assay. A digest of the protocol:
as §1

Chain of Integrin alpha-V/beta-3 (P05106 27-788 limits assumed): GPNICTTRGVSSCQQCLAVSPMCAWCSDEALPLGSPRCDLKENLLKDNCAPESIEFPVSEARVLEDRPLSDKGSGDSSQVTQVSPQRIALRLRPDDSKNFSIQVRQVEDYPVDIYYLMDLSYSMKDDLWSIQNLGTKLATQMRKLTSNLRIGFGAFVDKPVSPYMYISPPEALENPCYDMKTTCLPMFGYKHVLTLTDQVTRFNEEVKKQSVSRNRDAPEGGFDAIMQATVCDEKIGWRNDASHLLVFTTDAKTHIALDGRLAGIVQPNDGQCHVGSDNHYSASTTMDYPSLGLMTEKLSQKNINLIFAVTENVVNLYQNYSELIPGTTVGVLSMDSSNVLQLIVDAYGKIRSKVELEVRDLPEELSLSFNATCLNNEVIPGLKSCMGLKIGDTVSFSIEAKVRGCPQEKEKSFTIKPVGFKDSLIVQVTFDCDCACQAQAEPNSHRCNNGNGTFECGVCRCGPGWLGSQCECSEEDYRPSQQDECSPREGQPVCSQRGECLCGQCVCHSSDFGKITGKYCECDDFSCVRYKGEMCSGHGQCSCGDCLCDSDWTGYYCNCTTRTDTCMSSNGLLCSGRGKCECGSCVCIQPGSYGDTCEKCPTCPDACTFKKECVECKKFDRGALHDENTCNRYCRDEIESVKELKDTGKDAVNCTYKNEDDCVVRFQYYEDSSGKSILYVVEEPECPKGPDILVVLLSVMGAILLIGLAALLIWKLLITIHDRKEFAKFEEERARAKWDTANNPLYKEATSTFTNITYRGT
Chain of Integrin alpha-V/beta-3 (P06756 31-889 limits assumed): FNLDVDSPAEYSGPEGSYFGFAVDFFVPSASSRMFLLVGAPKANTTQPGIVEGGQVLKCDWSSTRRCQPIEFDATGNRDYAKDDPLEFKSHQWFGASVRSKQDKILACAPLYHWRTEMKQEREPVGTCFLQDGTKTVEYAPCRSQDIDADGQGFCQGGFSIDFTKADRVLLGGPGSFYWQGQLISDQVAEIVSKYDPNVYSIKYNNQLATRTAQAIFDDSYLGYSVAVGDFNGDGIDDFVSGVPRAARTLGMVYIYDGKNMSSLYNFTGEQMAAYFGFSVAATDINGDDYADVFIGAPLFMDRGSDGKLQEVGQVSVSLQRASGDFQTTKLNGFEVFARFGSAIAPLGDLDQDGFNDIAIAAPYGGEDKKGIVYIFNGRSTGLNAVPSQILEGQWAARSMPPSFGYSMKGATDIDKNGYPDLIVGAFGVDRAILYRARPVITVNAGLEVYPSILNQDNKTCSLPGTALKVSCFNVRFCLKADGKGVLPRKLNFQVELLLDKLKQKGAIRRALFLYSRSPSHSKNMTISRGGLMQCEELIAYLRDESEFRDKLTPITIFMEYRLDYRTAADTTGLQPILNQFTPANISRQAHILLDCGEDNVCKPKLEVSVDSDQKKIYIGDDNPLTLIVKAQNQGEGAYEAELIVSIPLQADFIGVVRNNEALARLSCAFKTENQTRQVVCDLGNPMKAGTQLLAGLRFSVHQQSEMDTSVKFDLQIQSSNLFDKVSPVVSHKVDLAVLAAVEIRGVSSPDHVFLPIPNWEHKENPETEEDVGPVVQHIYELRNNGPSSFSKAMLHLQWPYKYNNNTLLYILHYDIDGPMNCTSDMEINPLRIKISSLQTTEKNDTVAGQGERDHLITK
Chain of Integrin alpha-V/beta-3 (P06756 891-1048 limits assumed): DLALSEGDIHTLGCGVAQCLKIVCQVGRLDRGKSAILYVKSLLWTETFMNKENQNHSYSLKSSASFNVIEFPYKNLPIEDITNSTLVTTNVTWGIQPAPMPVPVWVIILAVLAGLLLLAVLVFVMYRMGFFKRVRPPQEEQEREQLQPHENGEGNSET
Chain of Integrin alpha-IIb/beta-3 (P05106 27-788 limits assumed): as the sequence (P05106 27-788 limits assumed) above
Chain of Integrin alpha-IIb/beta-3 (P08514 32-887 limits assumed): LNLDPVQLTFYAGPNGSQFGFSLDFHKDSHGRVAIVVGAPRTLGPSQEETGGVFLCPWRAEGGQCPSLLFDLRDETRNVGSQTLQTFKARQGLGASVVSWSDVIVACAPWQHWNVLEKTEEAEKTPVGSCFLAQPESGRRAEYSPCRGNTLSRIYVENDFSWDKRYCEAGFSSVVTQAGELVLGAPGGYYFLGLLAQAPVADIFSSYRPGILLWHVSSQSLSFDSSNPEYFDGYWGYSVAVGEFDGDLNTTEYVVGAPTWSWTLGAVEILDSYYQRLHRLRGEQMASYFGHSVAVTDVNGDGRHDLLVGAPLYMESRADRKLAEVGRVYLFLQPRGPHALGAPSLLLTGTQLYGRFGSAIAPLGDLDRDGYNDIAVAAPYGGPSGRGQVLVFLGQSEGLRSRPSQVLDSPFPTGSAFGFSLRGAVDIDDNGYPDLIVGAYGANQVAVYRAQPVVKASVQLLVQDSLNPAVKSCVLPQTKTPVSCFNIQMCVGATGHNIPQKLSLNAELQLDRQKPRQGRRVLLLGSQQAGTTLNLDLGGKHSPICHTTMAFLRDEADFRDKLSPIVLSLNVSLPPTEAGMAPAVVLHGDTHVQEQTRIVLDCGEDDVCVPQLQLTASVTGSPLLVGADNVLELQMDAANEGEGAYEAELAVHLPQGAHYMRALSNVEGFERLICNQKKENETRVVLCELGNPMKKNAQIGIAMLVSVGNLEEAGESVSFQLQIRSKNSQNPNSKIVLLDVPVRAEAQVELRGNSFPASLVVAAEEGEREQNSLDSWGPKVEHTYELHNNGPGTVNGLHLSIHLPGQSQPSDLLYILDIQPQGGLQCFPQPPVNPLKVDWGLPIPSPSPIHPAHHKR
Chain of Integrin alpha-IIb/beta-3 (P08514 891-1039 limits assumed): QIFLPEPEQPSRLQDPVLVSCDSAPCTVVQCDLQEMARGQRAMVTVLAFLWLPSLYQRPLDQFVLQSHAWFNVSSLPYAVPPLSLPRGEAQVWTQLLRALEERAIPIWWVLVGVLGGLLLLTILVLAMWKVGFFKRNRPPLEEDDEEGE
Chain of Integrin alpha-V/beta-5 (P06756 31-889 limits assumed): as the sequence (P06756 31-889 limits assumed) above
Chain of Integrin alpha-V/beta-5 (P06756 891-1048 limits assumed): as the sequence (P06756 891-1048 limits assumed) above
Chain of Integrin alpha-V/beta-5 (P18084 24-799 limits assumed): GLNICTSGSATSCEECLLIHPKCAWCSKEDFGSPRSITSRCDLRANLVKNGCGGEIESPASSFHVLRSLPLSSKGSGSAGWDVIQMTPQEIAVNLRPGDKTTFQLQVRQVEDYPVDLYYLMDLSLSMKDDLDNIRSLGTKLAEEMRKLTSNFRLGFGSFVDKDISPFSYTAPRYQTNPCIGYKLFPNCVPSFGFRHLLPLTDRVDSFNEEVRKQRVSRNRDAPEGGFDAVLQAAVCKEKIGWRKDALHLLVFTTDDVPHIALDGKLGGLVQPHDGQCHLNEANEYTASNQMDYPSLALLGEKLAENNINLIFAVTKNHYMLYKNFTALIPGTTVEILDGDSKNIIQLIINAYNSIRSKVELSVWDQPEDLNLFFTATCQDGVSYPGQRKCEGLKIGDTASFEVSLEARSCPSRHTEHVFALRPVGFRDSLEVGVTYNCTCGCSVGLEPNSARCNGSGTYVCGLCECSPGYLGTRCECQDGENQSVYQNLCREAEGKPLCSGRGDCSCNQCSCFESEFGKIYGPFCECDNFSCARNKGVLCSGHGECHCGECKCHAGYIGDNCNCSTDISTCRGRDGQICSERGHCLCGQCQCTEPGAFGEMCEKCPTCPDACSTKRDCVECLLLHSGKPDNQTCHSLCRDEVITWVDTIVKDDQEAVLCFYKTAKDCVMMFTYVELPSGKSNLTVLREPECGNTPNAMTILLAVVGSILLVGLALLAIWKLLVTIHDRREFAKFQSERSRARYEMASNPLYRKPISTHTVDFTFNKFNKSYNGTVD

Usually IC50 stands for the concentration needed to halve the response being measured. `O=C(O)CC1CC(CNC(=O)CCCCNc2ccccn2)=CCc2ccccc21` (stereo not given): the IC50 with IGROV-1 stood at 12 nM; on Integrin alpha-V/beta-3, 2.7 nM; on Integrin alpha-V/beta-5, 0.9 nM; in data set [1], 1200 nM. Also, the Absorption in the data set filed under Homo sapiens was 96%.
For the compound `O=C(O)CC1CC(CNC(=O)CCCNC2=NCCN2)=CCc2ccccc21` (stereo not given), the IC50 amounted to 18 nM in the data set on IGROV-1, 0.3 nM at Integrin alpha-V/beta-3, 0.2 nM at Integrin alpha-V/beta-5 and 110 nM in data set [1]. In addition, the Absorption in the data set listed under Homo sapiens is recorded as < 20%.
`O=C(O)CC1CC(CNC(=O)CCCNc2nc3ccccc3[nH]2)=CCc2ccccc21` (stereo not given): the IC50 in the data set on IGROV-1 was found to be 1.8 nM; on Integrin alpha-V/beta-3, 0.6 nM; on Integrin alpha-V/beta-5, 0.5 nM; in data set [1], 1020 nM. In addition, the Absorption in the data set filed under Homo sapiens is on record as < 20%.
The like results for `O=C(O)CC1CC(CNC(=O)CCNc2ccccn2)=CCc2ccccc21` (stereo not given) were, in that order, 338 nM, 584 nM, 22 nM, 1700 nM and 93%.
For `O=C(O)CC1CC(CNC(=O)CCCNC2=NCCCN2)=CCc2ccccc21` (stereo not given), the 50% inhibitory concentration (IC50) with IGROV-1 was determined as 2.7 nM; on Integrin alpha-V/beta-3, 0.2 nM; at Integrin alpha-V/beta-5, 0.1 nM; in data set [1] it was 330 nM. Also, in the data set filed under Homo sapiens, the Absorption is < 20%.
Take `CN(CCCC(=O)NCC1=CCc2ccccc2C(CC(=O)O)C1)c1ccccn1` (stereo not given): the IC50 in the data set with IGROV-1 is 2030 nM; on Integrin alpha-V/beta-3, 68 nM; at Integrin alpha-V/beta-5, 40 nM; in data set [1], 667 nM. The Absorption in the data set listed under Homo sapiens came out at 94%.
As to `O=C(O)CC1CC(CNC(=O)CCCNc2nccs2)=CCc2ccccc21` (stereo not given), the IC50 in the data set on IGROV-1 was 40 nM; on Integrin alpha-V/beta-3 it was 45 nM; on Integrin alpha-V/beta-5, 20 nM; in data set [1], > 10000 nM. Besides, the Absorption in the data set filed under Homo sapiens was 96%.
Consider `O=C(O)CC1CC(CNC(=O)CCCNc2ccccn2)=CCc2ccccc21` (stereo not given), for which the IC50 in the data set with IGROV-1 worked out at 2 nM; at Integrin alpha-V/beta-3 it was 1.9 nM; at Integrin alpha-V/beta-5 it was 0.8 nM; in data set [1] it was 4360 nM. Also, the Absorption in the data set listed under Homo sapiens amounted to 95%.
Turning to `O=C(O)CC1CC(CNC(=O)CCCc2ccc3c(n2)NCCC3)=CCc2ccccc21` (stereo not given), the 50% inhibitory concentration (IC50) with IGROV-1 amounted to 6.9 nM; on Integrin alpha-V/beta-3 it was 0.3 nM; on Integrin alpha-V/beta-5, 0.3 nM; in data set [1] it was 1490 nM. The compound further displayed an Absorption in the data set listed under Homo sapiens of 92%.
With `O=C(O)CC1CC(CNC(=O)CCNCc2ccccn2)=CCc2ccccc21` (stereo not given), the IC50 turned out to be 2700 nM with IGROV-1, 842 nM on Integrin alpha-V/beta-3, 119 nM at Integrin alpha-V/beta-5 and 552 nM in data set [1]. This compound also returned an Absorption in the data set listed under Homo sapiens of 23%.
